Measured values as given in ChEMBL document CHEMBL4613298, “GPBAR1 Activation by C6-Substituted Hyodeoxycholane Analogues Protect against Colitis” (ACS Med Chem Lett, 2020).
Calls of active or inactive are those of the source. No cut-off for these calls is given here.

How the values were obtained:
[1] = molecular target: T1, G-protein coupled bile acid receptor 1 (Homo sapiens) (UniProt Q8TDU6); assay: Transactivation of human GPBAR1 receptor expressed in HEK293T cells assessed as maximum receptor activation at 10 uM after 18 hrs by cAMP response element driven renilla-luciferase dual reporter gene assay relative to TLCA; assay type: functional, cell-based; details: HEK-293T
T1 sequence (whole entry): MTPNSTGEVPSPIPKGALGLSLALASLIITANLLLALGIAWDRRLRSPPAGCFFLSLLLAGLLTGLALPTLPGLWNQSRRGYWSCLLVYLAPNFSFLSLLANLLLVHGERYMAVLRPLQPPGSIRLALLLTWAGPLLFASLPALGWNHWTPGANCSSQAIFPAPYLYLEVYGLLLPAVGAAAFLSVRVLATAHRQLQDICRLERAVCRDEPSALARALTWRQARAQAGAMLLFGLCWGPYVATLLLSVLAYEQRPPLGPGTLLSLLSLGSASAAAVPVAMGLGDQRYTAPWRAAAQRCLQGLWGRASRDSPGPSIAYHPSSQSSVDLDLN
Outline: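 HEK-293T cells transfected with GPBAR1 and a CRE-driven luciferase reporter, exposed to compound at 10 μM. Efficacy is maximal CRE transactivation as percent of that caused by TLCA (10 μM). One experiment, triplicate.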

[2] = molecular target: T2, Bile acid receptor (Homo sapiens) (UniProt Q96RI1); assay: Transactivation of FXR (unknown origin) expressed in HepG2 cells co-expressing pSG5RXR/pGL4.70 assessed as maximum receptor activation at 10 uM after 18 hrs by IR1 driven dual renilla-luciferase reporter gene assay relative to relative to CDCA; assay type: cell-based
T2 sequence (whole entry): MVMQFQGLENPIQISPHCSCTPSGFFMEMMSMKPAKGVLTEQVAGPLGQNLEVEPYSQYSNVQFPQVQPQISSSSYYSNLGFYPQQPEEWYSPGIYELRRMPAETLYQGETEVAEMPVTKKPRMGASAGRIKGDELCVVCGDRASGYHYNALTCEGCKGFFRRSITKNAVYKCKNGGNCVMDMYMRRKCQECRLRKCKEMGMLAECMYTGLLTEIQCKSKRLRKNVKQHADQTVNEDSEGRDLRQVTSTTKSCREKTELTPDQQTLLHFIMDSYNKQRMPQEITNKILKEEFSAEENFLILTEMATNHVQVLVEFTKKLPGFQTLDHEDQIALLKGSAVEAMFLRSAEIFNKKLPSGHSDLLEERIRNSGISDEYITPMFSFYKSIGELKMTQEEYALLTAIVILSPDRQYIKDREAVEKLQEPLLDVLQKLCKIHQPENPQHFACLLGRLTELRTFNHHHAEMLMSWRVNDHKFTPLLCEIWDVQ
Outline: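 FXR reporter assay in HepG2 cells transfected with FXR and an IR1-driven luciferase reporter, compound at 10 μM. Efficacy is maximal IR1 transactivation relative to CDCA (10 μM). One experiment, triplicate.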

Homo sapiens = species: Homo sapiens; assay: Selectivity index, ratio of transactivation of human GPBAR1 receptor expressed in HEK293T cells assessed as maximum receptor activation at 10 uM to transactivation of human FXR (unknown origin) expressed in HepG2 cells co-expressing pSG5RXR/pGL4.70 assessed as maximum receptor activation at 10 uM; assay type: cell-based
Outline: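 Ratio of percent activity at GPBAR1 (HEK-293T, CRE-luciferase, 10 μM, vs TLCA 10 μM) to percent activity at FXR (HepG2, IR1-luciferase, 10 μM, vs CDCA 10 μM). Both taken from the same triplicate experiment.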

[3] = Aqueous solubility of compound in pH 7.4 PBS/MeOH at 10 mM after 24 hrs by LC-MS analysis; assay type: physicochemical; details: buffer, pH 7.4, 24 h, 10000 µM
[4] = molecular target: T1, G-protein coupled bile acid receptor 1 (Homo sapiens); assay: Agonist activity at GPBAR1 receptor in human THP1 cells assessed as reduction in LPS-induced IL-1beta expression at 10 uM after 18 hrs by RT-PCR analysis; assay type: cell-based; details: THP-1
Outline: (§1)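 THP1 monocytic/macrophage cells primed with LPS, then coincubated with or without test agent at 10 μM; expression of cytokine genes (IL-1β, IL-6, TNF-α, IL-10) measured.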

[5] = molecular target: T1, G-protein coupled bile acid receptor 1 (Homo sapiens); assay: Agonist activity at GPBAR1 receptor in human THP1 cells assessed as reduction in LPS-induced IL-6 expression at 10 uM after 18 hrs by RT-PCR analysis; assay type: cell-based; details: THP-1; outline: as §1
[6] = molecular target: T1, G-protein coupled bile acid receptor 1 (Homo sapiens); assay: Agonist activity at GPBAR1 receptor in human THP1 cells assessed as reduction in LPS-induced TNFalpha expression at 10 uM after 18 hrs by RT-PCR analysis; assay type: cell-based; details: THP-1; outline: as §1
[7] = molecular target: T1, G-protein coupled bile acid receptor 1 (Homo sapiens); assay: Agonist activity at GPBAR1 receptor in LPS-stimulated human THP1 cells assessed as increase in IL-10 expression at 10 uM after 18 hrs by RT-PCR analysis; assay type: cell-based; details: THP-1; outline: as §1
Mus musculus [8] = assay: Anti-colitis activity in Gpbar1 (+/+) TNBS-induced C57BL/6NCrl mouse model of colitis assessed as decrease in Clinical Disease activity index at 30 mg/kg, po; assay type: functional, organism-based
Outline: (§2)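 Gpbar1+/+ and Gpbar1–/– mice given TNBS alone or with test agent at 30 mg/kg; body weight change and CDAI followed over the colitis course; colon sections H&E stained (10× magnification); n = 5 per group.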

Mus musculus [9] = assay: Antiinflammatory activity in Gpbar1 (+/+) TNBS-induced C57BL/6NCrl mouse model of colitis assessed as reduction in IL-6 mRNA expression at 30 mg/kg, po by RT-PCR analysis; assay type: functional, organism-based
Outline: (§3)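 Gpbar1+/+ and Gpbar1–/– mice given TNBS alone or with test agent at 30 mg/kg; colon samples analysed by RT-PCR for relative mRNA of Il-1β, Il-6, Tnf-α, Il-10 and Gpbar1.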

Mus musculus [10] = assay: Antiinflammatory activity in Gpbar1 (+/+) TNBS-induced C57BL/6NCrl mouse model of colitis assessed as reduction in IL-1beta mRNA expression at 30 mg/kg, po by RT-PCR analysis; assay type: functional, organism-based; outline: as §3
Mus musculus [11] = assay: Antiinflammatory activity in Gpbar1 (+/+) TNBS-induced C57BL/6NCrl mouse model of colitis assessed as reduction in TNFalpha mRNA expression at 30 mg/kg, po by RT-PCR analysis; assay type: functional, organism-based; outline: as §3
Mus musculus [12] = assay: Antiinflammatory activity in Gpbar1 (+/+) TNBS-induced C57BL/6NCrl mouse model of colitis assessed as increase in IL-10 mRNA expression at 30 mg/kg, po by RT-PCR analysis; assay type: functional, organism-based; outline: as §3
Mus musculus [13] = assay: Effect on IL-6 mRNA expression in Gpbar1 deficient TNBS-induced C57BL/6NCrl mouse model of colitis harboring assessed as reduction in IL-6 mRNA expression at 30 mg/kg, po by RT-PCR analysis; assay type: functional, organism-based; outline: as §3
Mus musculus [14] = assay: Effect on IL-1beta mRNA expression in Gpbar1 deficient TNBS-induced C57BL/6NCrl mouse model of colitis harboring […] expression at 30 mg/kg, po by RT-PCR analysis; assay type: functional, organism-based; outline: as §3
Mus musculus [15] = assay: Effect on TNFalpha mRNA expression in Gpbar1 deficient TNBS-induced C57BL/6NCrl mouse model of colitis harboring […] expression at 30 mg/kg, po by RT-PCR analysis; assay type: functional, organism-based; outline: as §3
Mus musculus [16] = assay: Effect on IL-10 mRNA expression in Gpbar1 deficient TNBS-induced C57BL/6NCrl mouse model of colitis harboring […] expression at 30 mg/kg, po by RT-PCR analysis; assay type: functional, organism-based; outline: as §3
Mus musculus [17] = assay: Anti-colitis activity in Gpbar1 (+/+) TNBS-induced C57BL/6NCrl mouse model of colitis assessed as effect on body weight loss at 30 mg/kg, po; assay type: functional, organism-based; outline: as §2
Mus musculus [18] = assay: Anti-colitis activity in Gpbar1 (+/+) TNBS-induced C57BL/6NCrl mouse model of colitis assessed as colon damage at 30 mg/kg, po by H and E staining analysis; assay type: functional, organism-based; outline: as §2
Mus musculus [19] = assay: Anti-colitis activity in Gpbar1 (-/-) TNBS-induced C57BL/6NCrl mouse model of colitis assessed as decrease in Clinical Disease activity index at 30 mg/kg, po; assay type: functional, organism-based; outline: as §2
Mus musculus [20] = assay: Anti-colitis activity in Gpbar1 (-/-) TNBS-induced C57BL/6NCrl mouse model of colitis assessed as effect on body weight loss at 30 mg/kg, po; assay type: functional, organism-based; outline: as §2
Mus musculus [21] = assay: Anti-colitis activity in Gpbar1 (-/-) TNBS-induced C57BL/6NCrl mouse model of colitis assessed as colon damage at 30 mg/kg, po by H and E staining analysis; assay type: functional, organism-based; outline: as §2

CC[C@]1(O)C[C@H]2[C@@H]3CC[C@H]([C@H](C)CC#N)[C@@]3(C)CC[C@@H]2[C@@]2(C)CC[C@@H](O)C[C@@H]12
max activation [1]: 101%
max activation [2]: 12.3%
Selectivity Index (Homo sapiens): 8.2
solubility [3]: Soluble
Activity [4]: Active
Activity [5]: Active
Activity [6]: Active
Activity [7]: Active
Activity (Mus musculus [8]): Active
Activity (Mus musculus [9]): Active
Activity (Mus musculus [10]): Active
Activity (Mus musculus [11]): Active
Activity (Mus musculus [12]): Active
Activity (Mus musculus [13]): inactive
Activity (Mus musculus [14]): inactive
Activity (Mus musculus [15]): inactive
Activity (Mus musculus [16]): inactive
Activity (Mus musculus [17]): Active
Activity (Mus musculus [18]): Active
Activity (Mus musculus [19]): inactive
Activity (Mus musculus [20]): inactive
Activity (Mus musculus [21]): inactive
